Compound activity: PubChem, several laboratories
An excerpt weighted towards active compounds, which were near 1.5% of everything screened.
GalR3 antag: antagonists of human GalR3; actives 0.44% (n = 360,000); inhibition, % at 3 µM; AID 651719; O60755; HEK293 GalR3-CNG cAMP membrane potential fluorescence; galR3 body fused to GalR1 C-terminus;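 active = inhibition above the screen-wide average plus 3 SD, cut at about 13% in these data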;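 also: forskolin and galanin both at EC90 stimulate the cells; cAMP rise reported by CNG channel membrane potential dye signal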
NR2E3 ag-1: activates human photoreceptor nuclear receptor NR2E3. actives 0.12% (n = 320,000). GST-NR2E3/biotin-RetCOR TR-FRET, 1536-well. inhibition of corepressor binding, % at 4.78 µM;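 active = percent inhibition above the cutoff of mean plus 3 SD of all tested compounds, set per screening campaign, cut at about 20% in these data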
Target sequence (Q9Y5X4 whole entry, looked up): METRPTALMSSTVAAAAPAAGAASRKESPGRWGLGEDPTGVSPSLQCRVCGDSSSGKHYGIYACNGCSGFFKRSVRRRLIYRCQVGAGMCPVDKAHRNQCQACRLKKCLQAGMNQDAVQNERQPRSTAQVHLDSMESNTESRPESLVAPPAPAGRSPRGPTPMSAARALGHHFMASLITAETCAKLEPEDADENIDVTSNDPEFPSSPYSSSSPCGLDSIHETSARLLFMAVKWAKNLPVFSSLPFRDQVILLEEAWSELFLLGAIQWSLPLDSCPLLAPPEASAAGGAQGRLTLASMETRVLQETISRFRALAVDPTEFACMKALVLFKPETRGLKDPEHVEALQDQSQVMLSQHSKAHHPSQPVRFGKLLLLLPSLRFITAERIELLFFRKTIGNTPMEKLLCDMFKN
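Test system: GST-NR2E3 and biotin-RetCOR proteins | Quantity: 1.35 nM GST-tagged NR2E3 final | Medium: Tris pH 7.5 | Also added: 7 nM biotin-RetCOR | Dosing: Compound at 4.8 µM, single dose | Timing: 5 h at 4 °C | Detection: Time-resolved FRET | Read-out basis: Percent inhibition | Benchmarks: Biotin wells as high control, 0.6% DMSO wells as low control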
JMJD2C inh: inhibitors of human GASC-1 (JMJD2C) demethylase; Q9H3R0; GST-JMJD2C(1-420) H3K9me3 demethylation, DELFIA europium; inhibition, % at 2.35 µM; actives 0.069% (n = 330,000);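 active = more than half of a compound's replicate wells show inhibition beyond 50%, single wells judged on their own value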;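 also: signal counts dimethyl H3K9 product captured on neutravidin plate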
NR2E3 ag-2: human photoreceptor-specific nuclear receptor agonism; inhibition of corepressor binding, % at 3.98 µM; CHO-S Gal4-NCOR/VP16-NR2E3 two-hybrid, luciferase; actives 0.35% (n = 360,000); Q9Y5X4;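 active = inhibition above the mean of all tested compounds plus 3 SD, cut at about 70% in these data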;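 also: higher means lower luciferase signal from less NR2E3 corepressor binding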
697 NFkB inh: inhibitors of the PMA/ionomycin-induced NF-kB reporter in 697 B cells | 697 B-cell NF-kB luciferase reporter, 16 h | inhibition, % at 4 µM | actives 0.33% (n = 330,000) | AID 435022; in the data active = inhibition above about 35%
Jurkat NFkB inh: inhibitors of the PMA/ionomycin-induced NF-kB reporter in Jurkat cells | actives 0.53% (n = 330,000) | inhibition, % at 4 µM | PMA/ionomycin-induced NF-kB luciferase reporter, luminescence; in the data active = inhibition above about 50%
NR2E3 ag conf: confirmation of human NR2E3 agonists | shares compounds with NR2E3 ag-2 | CHO-S mammalian two-hybrid NR2E3-NCOR, luciferase luminescence | inhibition, % at 3.98 µM | actives 51% (n = 2,300) | AID 624378;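 active = average inhibition above a cutoff equal to the mean inhibition of all tested compounds plus one SD, cut at about 70% in these data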
GAL4-VP16 luc: GAL4-VP16 reporter inhibition in NR2E3 agonist counterscreen; shares compounds with NR2E3 ag-2; CHO-S GAL4-VP16 luciferase reporter, luminescence; inhibition, % at 3.98 µM; actives 29% (n = 2,300); AID 624379;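 active = mean inhibition above a cutoff equal to the average over all tested compounds plus one standard deviation, cut at about 70% in these data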;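 also: luciferase from a UAS reporter driven by GAL4-VP16 transactivation; higher means less reporter light so more repression of VP16 activity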
Numbers stand for hits; - = inactive; . = not tested or not shown.

SMILES	GalR3 antag	NR2E3 ag-1	JMJD2C inh	NR2E3 ag-2	697 NFkB inh	Jurkat NFkB inh	NR2E3 ag conf	GAL4-VP16 luc
CN(Cc1ccc(Cl)c(Cl)c1)C(=O)c1cccc(S(=O)(=O)N2CCN(Cc3ccccc3)CC2)c1	-	-	-	-	-	-	-	-
COC(=O)CCCC[C@@H]1O[C@H](CCc2ccccc2)Cc2[nH]c(=S)[nH]c(=O)c21	-	.	.	-	.	.	.	.
COc1ccccc1-c1cc2nc(C)cc(C)n2n1	-	-	-	-	-	-	.	.
COC(=O)c1cc2c(c3c4ccccc4n(S(=O)(=O)c4ccc(C)cc4)c13)C(=O)N(Cc1ccccc1)C2	-	.	.	.	.	.	.	.
CCN(CC)c1ccc(NC(=S)Nc2ccc(F)cc2)cc1	-	.	-	-	-	-	.	.
Cc1c(-c2ccccc2)oc2c(C(=O)N3CCN(c4ccc([N+](=O)[O-])cc4)CC3)cccc2c1=O	-	-	-	-	-	-	.	.
O=c1cc(CN2CCOCC2)c2ccccc2o1	-	.	.	-	.	.	.	.
COc1ccc(CCNC(=O)CCn2c(=O)c3cccn3c3cccnc32)cc1OC	-	-	-	-	-	-	.	.
O=C(OCc1csc(-c2ccccc2)n1)c1cccs1	-	-	-	-	-	-	.	.
O=C(O)c1sc2cc(C(F)(F)F)cnc2c1-c1ccccc1	-	-	-	-	-	-	.	.
CCC(Sc1nc(C)cc(=O)[nH]1)C(=O)Nc1sc2c(c1C#N)CCCC2 (configuration not stated)	-	-	-	88.1	-	-	76.3	-
Cc1ccc(NC(=O)CNc2cccc(S(=O)(=O)N3CCOCC3)c2)cc1F	-	-	-	-	-	-	.	.
O=C(Nc1ccc(S(=O)(=O)N2CCCCC2)cc1)c1ccncc1	-	-	-	-	-	-	.	.
COc1ccc(/C=C2\COc3ccccc3C2=O)c(OC)c1	-	-	-	-	-	-	.	.
O=C(COC(=O)c1cc(S(=O)(=O)N2CCCCC2)ccc1N1CCOCC1)c1ccccc1Cl	-	.	.	-	.	.	.	.
CC(Sc1nc(N)cc(=O)[nH]1)C(=O)Nc1sc2c(c1C#N)CCCC2 (configuration not stated)	-	-	-	-	-	-	-	-
Nc1ccc(S(=O)(=O)NNC(=O)C(=O)NNc2ccccc2)cc1	-	-	-	-	-	-	-	-
O=C(C1=C(O)C(=O)N(c2nccs2)C1c1ccccc1)c1cc2ccccc2o1 (configuration not stated)	-	-	-	-	-	-	95	71
Nc1cc(S(=O)(=O)Nc2ccccc2Cl)ccc1N1CCCCC1	-	.	-	70	-	-	83	-
C[C@@H]1CN([C@@H](C)CO)C(=O)c2c(c3ccccc3n2C)-c2ccccc2CO[C@H]1CN(C)S(=O)(=O)c1ccc(C(F)(F)F)cc1	-	.	.	-	.	.	.	.
CC1=NN(C(N)=S)C(=O)C1N=Nc1c(C)cc(C)cc1C (configuration not stated)	-	-	-	73	-	-	-	-
Cc1cc(=O)n(-c2ccc(O)cc2)[nH]1	-	-	-	-	-	-	-	-
COc1ccc(OC)c(-c2csc(NC(=O)Cc3cc(OC)c(OC)c(OC)c3)n2)c1	-	-	-	-	-	-	-	-
CCN(CC)CCn1c(NS(=O)(=O)c2ccc(Cl)cc2)nc2ccccc21	-	-	-	-	-	-	.	.
Cc1ccc(-n2nc3c(=O)n(CC(=O)NCc4ccccc4)nc(C)c3c2C)cc1	-	-	-	-	-	-	.	.
SMILES	GalR3 antag	NR2E3 ag-1	JMJD2C inh	NR2E3 ag-2	697 NFkB inh	Jurkat NFkB inh	NR2E3 ag conf	GAL4-VP16 luc
CN(Cc1cccc(Cl)c1Cl)C(=O)c1cccc(S(=O)(=O)N2CCN(Cc3ccccc3)CC2)c1	-	-	-	-	-	-	86	-
O=C(O)/C(=C/c1ccc(Cl)c([N+](=O)[O-])c1)c1ccc(S(=O)(=O)N2CCCCC2)s1	-	.	.	-	.	.	.	.
O=C1C=C(c2ccc(F)c(Cl)c2)C[C@@H](c2ccc(F)cc2)C1	-	-	-	-	-	-	.	.
COc1ccc(OC)c(NC(=O)CCn2ccnc2)c1	-	-	-	-	-	-	.	.
COC(=O)c1ccc2nc(C3CCCCC3)c(Cc3cccc(Cl)c3)n2c1	-	.	.	-	.	.	.	.
O=C(NNc1ccccc1)C(=O)NNS(=O)(=O)c1ccc(CCCl)cc1	-	-	-	-	-	-	.	.
CCOc1ccc2ccccc2c1C(=O)NCC(c1ccc(N(C)C)cc1)N(C)C (configuration not stated)	-	-	-	-	-	-	.	.
CC(=O)Nc1ccc2nc(NC(=O)c3cccs3)sc2c1	-	-	-	-	-	-	.	.
COc1ccc(C2C3=C(CC(C)(C)CC3=O)OC(N)=C2[N+](=O)[O-])cc1 (configuration not stated)	-	-	-	-	-	-	.	.
Cc1nc2ccccc2c2oc(C(=O)Nc3ccc(C(C)C)cc3)cc12	-	-	-	-	-	-	.	.
Cc1ccc(OCC(=O)Nc2ccc3c(c2)OCCO3)cc1C	-	-	-	-	-	-	-	-
Fc1cccc(CNc2ncnc3cc(Cl)ccc23)c1F	-	-	-	83	-	-	-	-
Cn1c(=O)c2[nH]c(COc3ccc(C(C)(C)C)cc3)nc2n(C)c1=O	.	-	-	-	-	-	87	72
CC1=NN(C(N)=S)C(=O)C1N=Nc1ccccc1C (configuration not stated)	-	-	-	74	-	-	-	-
O=C(OCCOc1ccc(Cl)cc1)c1cc(S(=O)(=O)N2CCCCC2)ccc1N1CCOCC1	-	.	.	-	.	.	72.5	-
CCCOc1ccc(C(F)(F)F)cc1NC(=O)CCc1c(C)noc1C	-	-	-	-	-	-	.	.
COC1=C(C)C(=O)C2=C(C1=O)C1C3CC4=C(C(=O)C(OC)=C(C)C4=O)C(CNC(=O)C(C)=O)N3C(C#N)C(C2)N1C (configuration not stated)	-	.	.	102	.	.	100	95
CCN(CC)C(=O)C1=C(C)N(Cc2ccc(C(C)(C)C)cc2)C(=O)C(CC(=O)NCc2cccs2)C1 (configuration not stated)	-	.	.	-	.	.	.	.
N#CC1=C(N)SC(N)=C(C#N)C1c1ccnc2ccccc12	-	-	-	-	-	-	.	.
CC1=NN(C(N)=S)C(=O)C1N=Nc1c(Cl)cc([N+](=O)[O-])cc1Cl (configuration not stated)	-	-	-	83	-	-	-	-
CSc1ccc(/C=C(\C#N)C(=O)NC2CCCCC2)cc1	-	-	-	-	-	-	.	.
